Series [1] has as its system U2OS. The series is described as follows: Induction of ER stress in human U2OS cells expressing ER-moxGFP assessed as vacuolization at 1 uM measured after 2 to 24 hrs by phase contrast microscopic analysis. Format: functional, cell-based. To be noted: time 2-24 hrs. The method in brief:
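U2OS stably expressing ER-moxGFP exposed to 1 μM over a time course; morphology by phase contrast and ER by GFP fluorescence microscopy.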

Series [2] deals with U2OS. Description: Induction of ER stress in human U2OS cells assessed as vacuolization at 1 uM incubated for 12 hrs in presence of z-VAD-fmk by phase contrast microscopic analysis. Format: functional, cell-based. The essentials: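 U2OS cells pre-incubated 1 h with 50 μM z-VAD-fmk, then exposed 12 h to 1 μM compound; morphology viewed by phase contrast.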
Series [3] in a line: AUC in female CD-1 mouse at 5 mg/kg, iv measured for 480 mins by LC-MS/MS analysis. The format is ADME, organism-based. Details: dose 5 mg/kg, time 480 min, route iv. To be noted: in vivo. The essentials: (§1)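 Female (or male, as per line) CD-1 mice, 3 per time point, given a single 5 mg/kg dose in 10% Kolliphor EL in saline (injections) or water (oral). Blood sampled 5–480 min; plasma extracted with CH₃CN and quantified by LC-MS/MS (ESI+, m/z 251.20) against a calibration curve in extracted plasma; parameters by non-compartmental analysis.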

Series [4] relates to U2OS. Description: Induction of apoptosis in human U2OS cells assessed as cell shrinkage. The format is functional, cell-based.
A short description of series [5]: Half life in female CD-1 mouse at 5 mg/kg, ip measured for 480 mins by LC-MS/MS analysis. Format: ADME, organism-based. The following applies: in vivo. The method in brief: as §1

Active and inactive are the calls of the source. The calls are words filed in the database; no cut-off is given here.

The AUC is the area under the concentration-time curve, a measure of exposure. A high value points to more exposure. For orientation: half-life means how long it takes for the measured level to halve. For the molecule `C#C[C@H](O)C#Cc1ccc(CCCCCCCC)cc1`, the result with U2OS [1], with U2OS [2] and with U2OS [4] was Active. The AUC at 8 h in series [3] is 1760 ng·h/mL. Also, the half-life in series [5] worked out at 58 min.

Values taken from ChEMBL document CHEMBL5370613, “Phenyl dialkynylcarbinols, a Bioinspired Series of Synthetic Antitumor Acetylenic Lipids” (J Med Chem, 2023).
